Active and inactive are the calls of the source. The calls are words filed in the database; no cut-off is given here.

These results are taken from ChEMBL document CHEMBL3227984, “5-Substituted uracil arabinonucleosides as potential antiviral agents” (J Med Chem, 1979).

Data set [1] is described as follows: Cytotoxicity against human skin fibroblasts assessed as inhibition of DNA synthesis by labeled thymidine/2'-deoxyuridine assay. To be noted: skin fibroblast. The method, boiled down: (§1)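 DNA synthesis in cultures (primary rabbit kidney cells or human skin fibroblasts) exposed to the analogues was monitored by incorporation of labeled thymidine or labeled 2'-deoxyuridine.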

Data set [2] can be described thus: Cytotoxicity against primary rabbit kidney cells assessed as change in cell morphology. The class given is cell-based, Oryctolagus cuniculus.
Data set [3] relates to Human alphaherpesvirus 1. The data set is described as follows: Antiviral activity against HSV1 KOS infected in primary rabbit kidney cells assessed as inhibition of virus-induced cytopathogenicity. The class given is functional.
For data set [4], the system named is Vesicular stomatitis virus. Description: Antiviral activity against Vesicular stomatitis virus infected in primary rabbit kidney cells assessed as inhibition of virus-induced cytopathogenicity. In kind it is functional.
Data set [5] is described as follows: Dissociation constant, pKa of the compound. In kind it is physicochemical.
A short description of data set [6]: Cytotoxicity against human skin fibroblasts assessed as change in cell morphology. To be noted: skin fibroblast.
A short description of data set [7]: Cytotoxicity against primary rabbit kidney cells assessed as inhibition of DNA synthesis by labeled thymidine/2'-deoxyuridine assay. The class given is cell-based, Oryctolagus cuniculus. The method, boiled down: as §1
For data set [8], the system named is Human alphaherpesvirus 1. Description: Antiviral activity against HSV1 KOS infected in human skin fibroblasts assessed as inhibition of virus-induced cytopathogenicity. In kind it is functional, organism-based.

As to `O=c1[nH]c(=O)n([C@@H]2O[C@H](CO)[C@@H](O)[C@@H]2O)cc1[N+](=O)[O-]`, the Activity result in data set [1], in data set [2], in data set [6] and in data set [7] was “Non-toxic” in each case. In addition, the ID50 in the data set with Human alphaherpesvirus 1 [3] was over 6.9 ×10⁻⁴ M; in data set [4], over 1 ×10⁻⁴ M. The pKa in data set [5] was determined as 5.7. Also, the Antiviral activity entry with Human alphaherpesvirus 1 [8] was “Active”.

On to `N#Cc1cn([C@@H]2O[C@H](CO)[C@@H](O)[C@@H]2O)c(=O)[nH]c1=O`, for which the Activity result in data set [1], in data set [2], in data set [6] and in data set [7] was “Non-toxic” throughout. The ID50 in the data set on Human alphaherpesvirus 1 [3] is reported as over 3.7 ×10⁻⁴ M; in data set [4], over 1 ×10⁻⁴ M. In data set [5], this compound had a pKa of 6.8. Moreover, the Antiviral activity result in the data set with Human alphaherpesvirus 1 [8] was “Active”.

With `O=c1ccn([C@@H]2O[C@H](CO)[C@@H](O)[C@@H]2O)c(=O)[nH]1` [ARAURIDINE], the Activity result in data set [2] and in data set [6] was “Non-toxic” throughout. In addition, the ID50 was 4.1 ×10⁻⁵ M in the data set with Human alphaherpesvirus 1 [3] and over 1 ×10⁻⁴ M in data set [4]. In addition, the Antiviral activity entry in the data set on Human alphaherpesvirus 1 [8] was “Active”.

On to `Cc1cn([C@@H]2O[C@H](CO)[C@@H](O)[C@@H]2O)c(=O)[nH]c1=O`, for which the Activity entry in data set [2] and in data set [6] was “Non-toxic” each time. The ID50 with Human alphaherpesvirus 1 [3] is on record as 3.9 ×10⁻⁷ M; in data set [4], over 1 ×10⁻⁴ M. Further, in the data set with Human alphaherpesvirus 1 [8], the Antiviral activity entry was “Active”.

Consider `O=c1[nH]c(=O)n([C@@H]2O[C@H](CO)[C@@H](O)[C@@H]2O)cc1O`, for which the Activity entry in data set [1], in data set [2], in data set [6] and in data set [7] was “Non-toxic” each time. Also, the ID50 in the data set on Human alphaherpesvirus 1 [3] was over 3.9 ×10⁻⁴ M; in data set [4] it was over 1 ×10⁻⁴ M. Further, the pKa in data set [5] was found to be 7.8. For the same compound, the Antiviral activity entry in the data set on Human alphaherpesvirus 1 [8] is “Active”.

Turning to `O=c1[nH]c(=O)n([C@@H]2O[C@H](CO)[C@@H](O)[C@@H]2O)cc1I`, the pKa in data set [5] was 8.

`O=c1[nH]c(=O)n([C@@H]2O[C@H](CO)[C@@H](O)[C@@H]2O)cc1Br`: the pKa in data set [5] worked out at 8.
